From PubChem BioAssay
Sampled rows, rich in hits. Any-hit rate of the full collection: about 8.4%.
PostGolgi yeast: growth inhibition of a yeast mutant, post-Golgi transport screen | post-Golgi transport phenotypic cell assay | inhibition, % at 10 µM | hit rate 0.9% among 98,000 | AID 739;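 further: yeast cells grown in 1536-well plates; yeast grown about 18 h at 30C before absorbance read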
Ecoli tolC: growth inhibitors of E. coli BW25113 tolC mutant; OD615; growth inhibition, % at 10 µM (by protocol); hit rate 2.2% among 65,000; AID 573;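 active means growth inhibition at or above a cutoff equal to the mean over every tested compound plus 3 SD, cut at about 60% in these data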;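 further: growth measured after 20 h incubation at 37 °C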
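Signal: optical density read at 615 nm; Assay system: E. coli ΔtolC::kan strain BW25113; Times: 20 h incubation with compound, 37 °C; Dosing: 10 µM final, single dose.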
Cav3 T inh: inhibitors of human Cav3.2 T-type calcium channel; O95180; hit rate 4% among 100,000; B-score at 10 µM; AID 449739; Cav3.2-expressing cells, Fluo-4 calcium fluorescence FDSS; hits give low values;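 active means single-dose well whose peak fluorescence ratio is a statistical outlier from its plate by either plate-standardised score or position-corrected B-score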
Target sequence (O95180 whole entry, looked up): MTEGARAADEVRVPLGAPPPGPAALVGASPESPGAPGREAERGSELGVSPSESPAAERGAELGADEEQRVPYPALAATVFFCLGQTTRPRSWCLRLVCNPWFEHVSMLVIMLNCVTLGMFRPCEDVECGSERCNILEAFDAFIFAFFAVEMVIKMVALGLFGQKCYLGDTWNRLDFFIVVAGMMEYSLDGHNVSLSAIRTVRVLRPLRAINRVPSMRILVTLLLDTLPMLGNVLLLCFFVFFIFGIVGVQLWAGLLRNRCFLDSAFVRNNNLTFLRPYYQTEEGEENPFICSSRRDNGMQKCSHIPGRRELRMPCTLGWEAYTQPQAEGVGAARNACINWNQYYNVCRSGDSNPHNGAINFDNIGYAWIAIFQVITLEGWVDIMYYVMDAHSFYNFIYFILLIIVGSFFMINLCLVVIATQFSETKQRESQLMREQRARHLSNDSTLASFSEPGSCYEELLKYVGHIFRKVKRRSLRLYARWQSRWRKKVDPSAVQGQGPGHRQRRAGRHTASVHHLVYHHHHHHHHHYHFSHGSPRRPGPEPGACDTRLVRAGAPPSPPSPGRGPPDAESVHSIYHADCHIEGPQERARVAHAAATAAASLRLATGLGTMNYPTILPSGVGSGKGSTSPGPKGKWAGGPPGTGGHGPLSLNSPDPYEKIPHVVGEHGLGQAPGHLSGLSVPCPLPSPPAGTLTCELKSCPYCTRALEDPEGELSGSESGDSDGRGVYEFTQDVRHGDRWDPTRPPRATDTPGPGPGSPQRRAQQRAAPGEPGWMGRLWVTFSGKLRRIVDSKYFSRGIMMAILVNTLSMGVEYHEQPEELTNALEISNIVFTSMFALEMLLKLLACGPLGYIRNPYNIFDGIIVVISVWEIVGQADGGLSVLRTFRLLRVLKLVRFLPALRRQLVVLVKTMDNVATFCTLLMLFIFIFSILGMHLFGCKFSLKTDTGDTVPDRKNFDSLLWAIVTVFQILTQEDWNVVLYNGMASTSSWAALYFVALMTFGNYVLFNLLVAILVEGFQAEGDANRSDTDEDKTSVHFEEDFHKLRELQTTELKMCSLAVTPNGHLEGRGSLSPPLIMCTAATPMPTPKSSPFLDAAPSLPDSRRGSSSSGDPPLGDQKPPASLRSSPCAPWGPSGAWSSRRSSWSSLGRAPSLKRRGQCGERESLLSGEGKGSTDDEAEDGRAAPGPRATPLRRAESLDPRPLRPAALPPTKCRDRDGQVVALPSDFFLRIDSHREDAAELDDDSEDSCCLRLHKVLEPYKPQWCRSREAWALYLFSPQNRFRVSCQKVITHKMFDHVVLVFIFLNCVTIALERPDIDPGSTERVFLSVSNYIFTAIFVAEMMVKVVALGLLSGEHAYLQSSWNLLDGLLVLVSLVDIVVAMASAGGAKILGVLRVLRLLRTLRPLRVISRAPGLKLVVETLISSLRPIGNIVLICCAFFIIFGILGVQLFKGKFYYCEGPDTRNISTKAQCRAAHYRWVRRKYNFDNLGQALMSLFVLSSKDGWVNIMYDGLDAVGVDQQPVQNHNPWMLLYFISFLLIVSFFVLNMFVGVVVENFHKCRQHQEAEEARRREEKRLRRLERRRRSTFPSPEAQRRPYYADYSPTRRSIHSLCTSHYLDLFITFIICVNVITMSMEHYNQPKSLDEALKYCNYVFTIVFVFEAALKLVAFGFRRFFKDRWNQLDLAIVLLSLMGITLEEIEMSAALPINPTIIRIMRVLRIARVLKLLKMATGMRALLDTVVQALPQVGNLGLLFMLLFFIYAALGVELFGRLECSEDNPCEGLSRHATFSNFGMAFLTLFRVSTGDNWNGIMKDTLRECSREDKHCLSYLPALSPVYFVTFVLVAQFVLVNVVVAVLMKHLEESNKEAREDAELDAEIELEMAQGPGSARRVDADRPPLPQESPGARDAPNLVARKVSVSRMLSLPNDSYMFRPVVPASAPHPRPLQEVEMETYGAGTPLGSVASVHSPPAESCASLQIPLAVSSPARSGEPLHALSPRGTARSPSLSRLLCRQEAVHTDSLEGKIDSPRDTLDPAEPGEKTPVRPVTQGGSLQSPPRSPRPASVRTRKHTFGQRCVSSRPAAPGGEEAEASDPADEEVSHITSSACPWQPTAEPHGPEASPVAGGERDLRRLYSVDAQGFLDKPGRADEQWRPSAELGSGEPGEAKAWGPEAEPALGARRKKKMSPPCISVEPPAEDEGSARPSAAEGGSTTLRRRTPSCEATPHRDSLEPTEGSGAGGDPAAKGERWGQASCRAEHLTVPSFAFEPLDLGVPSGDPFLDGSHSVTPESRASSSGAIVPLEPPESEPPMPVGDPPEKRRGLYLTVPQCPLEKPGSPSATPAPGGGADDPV
PostGolgi ctrl: inhibits growth of the yeast control strain | efflux-deficient yeast background strain, growth absorbance A615, 16 h | inhibition, % at 10 µM | hit rate 5% among 98,000
Ecoli WT expand: growth inhibitors of E. coli BW25113 wild type. hit rate 0.15% among 98,000. growth inhibition, % at 100 µM. OD600 absorbance;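 active means growth inhibition above about 50% at one test dose, limit read from the data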;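 further: growth measured after 20 h incubation at 37 °C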
Starred values were filed as active, the others as inactive; / = no result shown. Unless noted, no stated cut-off is given here; in the data, active means inhibition above about 30%; inactive means the rest.

SMILES | PostGolgi yeast | Ecoli tolC | Cav3 T inh | PostGolgi ctrl | Ecoli WT expand
Cc1ccc(C2=[N+]([O-])C(C)(C)CC2)cc1 | 1.9 | / | -1.74 | 32.5* | 4.0
Cc1ccc(CNC(=O)C2CC3Cn4c(nc5cc(Cl)c(Cl)cc54)C3N2C)o1 (configuration not stated) | / | / | 0.618 | / | /
O=c1c2c(nc(NCCO)n1CC1CCCCC1)-c1ccccc1CC21CCCC1 | 17.7 | / | -2.74 | 23.1 | -8.0
Cn1nc(C(=O)N2CCCC2)c2ccccc2c1=O | -3.3 | -15.7 | -0.325 | 30.2* | -5.0
Clc1ccc(OCCN2CCOCC2)cc1Cl | 1.1 | / | -3.97* | 4.5 | 8.0
CNc1oc(-c2ccc(C)cc2)nc1P(=O)(c1ccccc1)c1ccccc1 | 6.0 | / | -4.32* | 25.6 | 4.0
CCOC(=O)Cc1c(C)nc2c(C#N)c[nH]n2c1=O | 3.9 | / | 0.327 | 8.2 | -3.0
O=C(OCCN1C(=O)c2ccccc2C1=O)c1cccc(OC(F)F)c1 | 2.0 | 11.6 | -0.33 | 36.0* | -10.0
CCOc1cc2c(cc1C(C)(C)C)NC(=O)CS2 | 2.4 | 9.0 | -0.553 | 34.6* | 1.0
COc1ccccc1NC(=O)CN(c1ccc(C23CC4CC(CC(C4)C2)C3)cc1)S(C)(=O)=O | -1.4 | / | -2.12 | 13.9 | -6.0
O=c1c2cc3c(cc2[nH]c(=S)n1CCN1CCOCC1)OCO3 | -0.8 | -6.0 | / | 35.8* | -5.0
CCOC(=O)C1=NN(c2ccc(F)cc2)C2=NC(C)=C(C(=O)OC)C(c3cccs3)N12 (configuration not stated) | / | / | 0.00602 | / | /
C=CCn1c(SCC(=O)NCc2ccccc2)nnc1-c1ccccc1O | -0.9 | 40.0 | 0.303 | 8.4 | 11.0
CCCC(c1nnnn1Cc1ccco1)N1CCN(c2cc(Cl)ccc2C)CC1 (configuration not stated) | 2.6 | 11.8 | -6.86* | 16.3 | -8.0
CC(C)(C)C(O)/C=C/c1ccc2c(c1)OCO2 (configuration not stated) | / | / | -1.38 | / | /
CCOc1nc(S(=O)(=O)c2ccc(C)cc2)c(Cl)s1 | -4.2 | 15.2 | -0.545 | 23.9 | 10.0
CCC(=O)OCC(=O)c1c(N)n(Cc2ccccc2)c(=O)n(C)c1=O | -0.2 | -10.9 | 0.363 | -2.1 | -1.0
Cc1ccc2nc(C(F)(F)F)c(C#N)c(N)c2c1 | -4.6 | -1.4 | 1.47 | 35.7* | -2.0
CCOC(=O)Cc1nnc2c(Nc3ccccc3F)nc3nonc3n12 | -1.0 | 79.4* | 0.0235 | 34.4* | 8.0
COc1ccc(S(=O)(=O)Nc2ccc(S(=O)(=O)Nc3ccc(F)cc3)cc2)cc1C | / | / | -6.85* | / | /
CC1CN(c2nc3c(c(=O)n(Cc4ccc(Cl)c(Cl)c4)c(=O)n3C)n2C)CC(C)O1 (configuration not stated) | 5.8 | 86.8* | -3.66 | 27.9 | -1.0
COC(=O)c1ccc(Cc2ccc(C(=O)OC)o2)o1 | 7.5 | -4.3 | 0.0268 | 35.6* | 7.0
CCn1cc(C(=O)O)c(=O)c2cc(F)c(N3CCN(C)CC3)cc21 | / | / | 0.349 | / | /
O=C(NCCN1CCN(c2ccccc2F)CC1)C1c2ccccc2C(=O)N2CCc3ccccc3C12 (configuration not stated) | 1.8 | -0.9 | -4.16 | 2.4 | -10.0
Cc1cc(NC(=O)CC(CN(C)S(=O)(=O)c2ccccc2)c2ccccc2)no1 (configuration not stated) | 10.4 | 1.2 | -2.19 | -0.6 | 3.0
SMILES | PostGolgi yeast | Ecoli tolC | Cav3 T inh | PostGolgi ctrl | Ecoli WT expand
COc1ccc(S(=O)(=O)N2CCN(c3ccc(C)cc3C)CC2)cc1OC | 8.2 | 30.4 | -6.02* | 17.1 | -7.0
CCN(CC)S(=O)(=O)c1ccc(S(=O)(=O)Nc2ccc(C(=O)N3CCCC3)cc2)cc1 | -8.8 | 3.0 | 1.98 | 6.4 | -7.0
CCC(C)NS(=O)(=O)c1ccc(OCC(=O)NCc2ccco2)cc1 (configuration not stated) | 7.2 | -23.2 | 0.475 | -6.7 | 4.0
O=C(Nc1ccc2c(c1)OC1(CCCC1)O2)C1CC1 | -1.3 | 14.4 | -1.51 | 1.8 | 6.0
Cc1nc(NC(=O)c2ccco2)sc1-c1csc(Nc2ccc(Cl)cc2)n1 | -6.8 | / | 0.205 | 39.3* | -14.0
Cc1cc(NC(=O)C2C3C(=O)N(Cc4ccc(Cl)cc4)C(C(=O)NCc4ccccc4)C34C=CC2(C)O4)no1 (configuration not stated) | -1.6 | / | -1.29 | 13.1 | -3.0
S=C(c1ccc(-c2ccccc2Cl)o1)N1CCOCC1 | 5.9 | 36.8 | -1.82 | 10.8 | 5.0
Cc1ccc(N(CC(=O)NCc2ccc(F)cc2)S(=O)(=O)c2cccs2)cc1 | 13.7 | / | -1.56 | 3.5 | -9.0
COc1cc(NS(=O)(=O)c2ccc(NC(=O)c3ccco3)cc2)nc(OC)n1 | -6.3 | -13.9 | -0.441 | 35.5* | -3.0
Cc1cc(C)c(C#N)c(N2CCN(CCOc3ccc(Cl)cc3)CC2)n1 | 2.1 | 100.0* | -2.24 | 32.4* | 7.0
O=C(c1ccc(Cn2c(=O)[nH]c3ccccc3c2=O)cc1)N1CCN(c2ccc(F)cc2)CC1 | 0.9 | 10.2 | -8.97* | -1.9 | -8.0
COc1ccc(S(=O)(=O)Nc2ccc(S(=O)(=O)N3CCOCC3)cc2)cc1C | -2.8 | 21.1 | 0.704 | 36.2* | 1.0
CO[C@H]1O[C@@H]2O[C@@]3(C)CC[C@H]4[C@H](C)CC[C@@H]([C@H]1C)[C@@]24OO3 | / | / | -0.535 | / | /
CC(=O)N1C=CN(C(C)=O)C(c2cn(C)c3ccccc23)C1c1cn(C)c2ccccc12 (configuration not stated) | -4.1 | 21.0 | 0.061 | 33.6* | -2.0
CCc1nc(SCC(=O)c2ccc(Cl)s2)c2oc3ccccc3c2n1 | -2.5 | / | -1.26 | 22.4 | -2.0
CC(C)CN(CC(C)C)S(=O)(=O)N1CCC(C(=O)NCc2ccccn2)CC1 | 17.2 | -1.9 | -0.0514 | 14.6 | -2.0
CCCCn1c(=O)n(CC(=O)Nc2ccc(OC)c(Cl)c2)c(=O)c2c1nc(CO)n2CCC | 0.6 | / | -5.51* | 1.6 | -1.0
O=C(Nc1nnc(-c2ccc(F)cc2)o1)c1ccco1 | / | 76.9* | -0.603 | / | /
CC(=O)Oc1cc2cccc(OC(C)=O)c(=O)c2c(OC(C)=O)c1OC(C)=O | / | / | -0.0105 | / | /
CCCn1nnc(NC(=O)c2ccc(-c3ccccc3)cc2)n1 | -0.8 | -12.0 | 0.139 | 5.6 | -10.0
CCOc1cc2[nH]c(=O)n(CC3CCC(C(=O)NC(C)CC)CC3)c(=O)c2cc1OCC (configuration not stated) | / | -7.6 | / | / | /
COC(=O)c1ccc2c(c1O)C(=O)c1ccccc1C2=O | 105.5* | / | -0.247 | 82.7* | 0.0
Cc1nc(SCC(=O)NCc2ccc3c(c2)OCO3)c(C#N)c2c1CCCC2 | 7.7 | 26.6 | -3.98* | 9.1 | -14.0
CCOc1ccc(N/C(SC)=C(/C#N)C(N)=O)cc1 | -0.2 | -13.1 | -0.227 | -13.8 | -9.0
O=C(c1cc(-c2ccccc2O)on1)N1CCc2ccccc2C1 | -1.1 | 11.5 | 0.0205 | 56.4* | 5.0
SMILES | PostGolgi yeast | Ecoli tolC | Cav3 T inh | PostGolgi ctrl | Ecoli WT expand
Cc1nc(CS(=O)(=O)c2ccccc2)cc(Sc2ccc(Cl)cc2Cl)n1 | 4.8 | / | -5.69* | 37.1* | -17.0
Cc1cc(C)nc(-n2nc(C)cc2NC(=O)c2cccc(S(=O)(=O)N3CCOCC3)c2)n1 | 1.7 | / | 1.9 | 11.2 | -22.0
CCc1cc(/C(Cc2csc(C)n2)=N/O)c(O)cc1O | -8.9 | / | -5.22* | 11.7 | -7.0
Cn1c(=O)oc2cc(S(=O)(=O)NCCN3CCCCCC3)ccc21 | -1.5 | -6.7 | 0.194 | -12.3 | 0.0
COc1ccc(NC(=O)CSc2nnc(C3CCCCC3)n2-c2ccccc2)cc1 | -3.0 | / | -6.15* | 15.2 | -13.0
CCCc1cc(C(N)=O)c(NC(=O)c2cc(C)on2)s1 | 8.8 | 20.1 | 0.0665 | 49.1* | 2.0
COc1cc(/C=N/n2cnnc2)ccc1OCCSc1ccc(C)cc1 | -6.5 | / | -0.111 | 14.4 | -7.0
